As usually defined, the ED50 is the dose that gives a 50% effect, or the effect in half of the subjects. A higher ED50 goes with weaker potency.

The text below walks through data of ChEMBL document CHEMBL1134589, “Antimalarial simplified 3-aryltrioxanes: synthesis and preclinical efficacy/toxicity testing in rodents” (2001).

For assay [1], the system named is Mus musculus. Nature of the assay: Antimalarial efficacy against Plasmodium berghei in mice (Mus musculus) when administered intravenously each day for 4 days to five mice (Mus musculus) per dose regimen. Format: functional. The conditions noted are these: iv, 96 h. The procedure, abridged:
(§1)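 P. berghei-infected mice; four doses (1, 3, 10 and 30 mg/kg) given once daily for four days, five mice per dose regimen, by sc or iv route as per line. ED50 and ED90 derived from the dose–response, reported in mg/kg and µmol/kg.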

The subject of assay [2] is Mus musculus. Nature of the assay: Antimalarial efficacy against Plasmodium berghei in mice (Mus musculus) when administered subcutaneously each day for 4 days to five mice (Mus musculus) per dose regimen. Format: functional. The conditions noted are these: sc, 96 h. The procedure, abridged:
as §1

For `CO[C@@H]1O[C@@]2(c3ccc(C(=O)O)cc3)CC[C@H]3CCCC[C@]31OO2`, in assay [1], it took a dose of 19.5 mg/kg to reach the 50% effect level (ED50) and the ED90 amounted to 55 mg/kg. Also, in assay [2], the ED50 is 22.5 mg/kg and the ED90 came out at 112 mg/kg.

With `CO[C@H]1O[C@@]2(c3ccc(C(=O)O)cc3)CC[C@H]3CCCC[C@]31OO2`, in assay [1], the ED50 is 16.5 mg/kg and the ED90 amounted to 48 mg/kg. In assay [2], this compound displayed an ED50 of 10.5 mg/kg and an ED90 of 19.5 mg/kg.

`CO[C@@H]1O[C@@]2(c3ccc(F)cc3)CC[C@H]3CCCC[C@]31OO2`: in assay [1], the 50% effective dose (ED50) worked out at 4 mg/kg and the ED90 was 8 mg/kg. In assay [2], this compound displayed an ED50 of 4.7 mg/kg and an ED90 of 8.3 mg/kg.

As to `C[C@@H]1[C@H](OCc2ccc(C(=O)O)cc2)O[C@@H]2O[C@@]3(C)CC[C@@H]4[C@@H](C)CC[C@@H]1[C@]24OO3` [ARTELINIC ACID], in assay [1], the 50% effect level (ED50) was put at a dose of 4.3 mg/kg and the ED90 worked out at 15.5 mg/kg. In assay [2], this compound showed an ED50 of 6.6 mg/kg and an ED90 of 14 mg/kg.

As to `CCO[C@H]1O[C@@H]2O[C@@]3(C)CC[C@H]4[C@H](C)CC[C@@H]([C@H]1C)[C@@]24OO3` [ARTEMOTIL], in assay [1], the ED50 stood at 0.46 mg/kg. In assay [2], the ED50 worked out at 0.9 mg/kg and the ED90 was 1.4 mg/kg.

For `CCN(CC)CCCC(C)Nc1ccnc2cc(Cl)ccc12` (stereo unspecified) [CHLOROQUINE], the median effective dose (ED50) in assay [1] was 5 mg/kg; in assay [2] it was 1 mg/kg.
